According to ChEMBL document CHEMBL3286242, “Design, synthesis and biological evaluation of arylcinnamide hybrid derivatives as novel anticancer agents” (Eur J Med Chem, 2014):
Each block holds one compound with its values, some of them ahead of it. Calls of active or inactive are those of the source. The rule behind the calls is not given here.

Key:
L1210 = test: Cytotoxicity against mouse L1210 cells; assay type: functional, cell-based
[1] = Cytotoxicity against human CEM/VBL100 cells assessed as growth inhibition after 72 hrs by MTT assay; assay type: functional, cell-based; settings: CEM/VBL100, 72 h
Tubulin (Bos taurus) = Tubulin (Bos taurus) (UniProt Q6B856+Q862L2+Q862F3); test: Inhibition of bovine brain tubulin polymerization at 20 uM by turbidimetry
Summary of the method: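 Purified bovine brain tubulin (10 μM) preincubated with compound in glutamate buffer at 30 °C, cooled to 0 °C, GTP added, then warmed to 30 °C in cuvettes; assembly followed turbidimetrically; concentrations up to 20 μM.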

[2] = Selectivity ratio of IC50 for human resting PBMC to IC50 for human CEM cells; assay type: ADME, cell-based, CCRF-CEM; settings: resting PBMC versus CEM cells, read-out: Ratio IC50
HeLa [3] = test: Induction of apoptosis in human HeLa cells assessed as caspase activation at 2.5 uM after 48 hrs in presence of pan-caspase inhibitor z-VAD.fmk; assay type: functional, cell-based
Summary of the method: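 HeLa cells given 2.5 μM compound for 48 h with or without 100 μM z-VAD.fmk pan-caspase inhibitor; viability measured; means ± SEM of three independent experiments, Student's t-test.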

PBMC [4] = test: Cytotoxicity against human PHA-stimulated PBMC assessed as growth inhibition after 72 hrs by MTT assay; assay type: functional, cell-based
CCRF-CEM [5] = test: Resistance ratio of IC50 for human CEM/VBL100 cells to IC50 for human CEM cells; assay type: functional
Summary of the method: (§1)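 Ratio of IC50 in resistant line to IC50 in parental line (CEMVbl-100/CEM; LoVoDoxo/LoVo), each IC50 from 72 h MTT dose–response curves, ≥3 independent experiments.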

HeLa [6] = test: Cytotoxicity against human HeLa cells assessed as growth inhibition after 72 hrs by MTT assay; assay type: functional, cell-based
Tubulin (Homo sapiens) = Tubulin (Homo sapiens) (UniProt P68371+Q9H4B7+P0DPH7+P68366+Q13509+Q71U36+P04350+Q3ZCM7+P07437+P68363+Q9BQE3+Q6PEY2+Q13885+Q9BVA1+Q9BUF5); test: Inhibition of tubulin polymerization in human HeLa cells assessed as microtubule disruption at 2.5 to 5 uM after 24 hrs by immunofluorescence microscopy relative to untreated control; assay type: cell-based
Summary of the method: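 HeLa cells exposed 24 h to 2.5 or 5.0 μM versus untreated; fixed in cold 4% formaldehyde 15 min, stained with anti-β-tubulin monoclonal (1:1000) and Alexa secondary (1:2000), DAPI counterstain; imaged by confocal microscopy at 20×.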

HeLa [7] = test: Induction of DNA damage in human HeLa cells assessed as increase in gammaH2A.X protein expression at 1 to 2.5 uM after 48 hrs by Western blotting analysis; assay type: functional, cell-based
HeLa [8] = test: Induction of apoptosis in human HeLa cells assessed as reduction in Bcl-2 protein expression at 1 to 2.5 uM after 48 hrs by Western blotting analysis; assay type: functional, cell-based
Summary of the method: (§2)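 HeLa cells treated at indicated concentrations and times; washed in cold PBS, lysed 30 min at 0 °C, cleared at 15 000 × g; 20 μg protein resolved on 7.5–15% gradient SDS-PAGE, blotted to PVDF, primary antibodies 2 h room temperature, peroxidase secondary 60 min, ECL detection; β-actin reprobe for loading.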

HeLa [9] = test: Cell cycle arrest in human HeLa cells assessed as reduction in S phase after 24 hrs by propidium iodide staining-based flow cytometry; assay type: functional
Summary of the method: (§3)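 HeLa cells in exponential growth (2.5 × 10^5) treated 24 h at various concentrations; ethanol-fixed (70%, ice-cold), lysed with RNase A/0.1% Triton X-100, PI-stained; DNA content by flow cytometry, phase percentages from DNA histograms.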

HeLa [10] = test: Induction of apoptosis in human HeLa cells assessed as PARP cleavage at 1 to 2.5 uM by Western blotting analysis; assay type: functional, cell-based; settings: TDE = time-dependent effect; summary of the method: as §2
MCF7 = test: Cytotoxicity against human MCF7 cells assessed as growth inhibition after 72 hrs by MTT assay; assay type: functional, cell-based; settings: MCF7, 72 h
HeLa [11] = test: Induction of apoptosis in human HeLa cells assessed as caspase-9 activation at 1 to 2.5 uM after 24 to 48 hrs by Western blotting analysis; assay type: functional, cell-based; summary of the method: as §2
[12] = Cytotoxicity against human LoVo/DX cells assessed as growth inhibition after 72 hrs by MTT assay; assay type: functional, cell-based
HeLa [13] = test: Induction of apoptosis in human HeLa cells assessed as increase in Bak protein expression at 1 to 2.5 uM after 24 to 48 hrs by Western blotting analysis; assay type: functional, cell-based
HeLa [14] = test: Induction of apoptosis in human HeLa cells assessed as increase in Bid protein expression at 1 uM after 24 hrs by Western blotting analysis; assay type: functional, cell-based
HeLa [15] = test: Induction of apoptosis in human HeLa cells assessed as caspase-3 activation after 24 to 48 hrs by Western blotting analysis; assay type: functional, cell-based; summary of the method: as §2
HeLa [16] = test: Induction of apoptosis in human HeLa cells assessed as caspase-8 activation at 1 to 2.5 uM after 24 to 48 hrs by Western blotting analysis; assay type: functional, cell-based; summary of the method: as §2
HeLa [17] = test: Induction of apoptosis in human HeLa cells assessed as reduction in Bcl-2 protein expression at 1 to 2.5 uM by Western blotting analysis; assay type: functional, cell-based; settings: TDE = time-dependent effect; summary of the method: as §2
LoVo [18] = test: Cytotoxicity against human LoVo cells assessed as growth inhibition after 72 hrs by MTT assay; assay type: functional, cell-based
[19] = Cytotoxicity against human SEM cells assessed as growth inhibition after 72 hrs by MTT assay; assay type: functional, cell-based
HeLa [20] = test: Induction of apoptosis in human HeLa cells assessed as increase in Bax protein expression at 1 to 2.5 uM after 24 to 48 hrs by Western blotting analysis; assay type: functional, cell-based
HeLa [21] = test: Induction of apoptosis in human HeLa cells assessed as GSH depletion after 24 hrs by CMFDA staining-based flow cytometry; assay type: functional, cell-based
Summary of the method: (§4)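 HeLa cells treated 24 h with compound, alone or with 100 μM NAC; harvested and loaded with 5 μM CMFDA, 30 min at 37 °C; intracellular GSH read as CMFDA fluorescence by flow cytometry; means ± SEM.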

HeLa [22] = test: Cell cycle arrest in human HeLa cells assessed as accumulation at G2/M phase after 24 hrs by propidium iodide staining-based flow cytometry; assay type: functional; summary of the method: as §3
HeLa [23] = test: Induction of apoptosis in human HeLa cells at 0.62 to 5 uM after 24 to 48 hrs by Annexin V/FITC staining-based flow cytometry; assay type: functional, cell-based
Summary of the method: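 HeLa cells treated 24 or 48 h at indicated concentrations, then stained with annexin-V-FITC plus PI; flow cytometry with 488 nm excitation, 525 and 585 nm emission; live, early/late apoptotic and necrotic populations distinguished; means of three independent experiments.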

HeLa [24] = test: Induction of apoptosis in human HeLa cells assessed as caspase-3 activation at 1 to 2.5 uM by Western blotting analysis; assay type: functional, cell-based; settings: TDE = time-dependent effect; summary of the method: as §2
PBMC [25] = test: Cytotoxicity against human resting PBMC assessed as growth inhibition after 72 hrs by MTT assay; assay type: cell-based
Summary of the method: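 Healthy-donor PBMC from Lymphoprep gradient, rested overnight in RPMI-1640/10% FBS; non-adherent cells at 5 × 10^5 cells/mL without PHA, treated 72 h with varying concentrations; viability by MTT; IC50 mean ± SEM, three separate experiments.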

CCRF-CEM [26] = test: Cytotoxicity against human CEM cells assessed as growth inhibition after 72 hrs by MTT assay; assay type: functional, cell-based
HT-29 = test: Cytotoxicity against human HT-29 cells assessed as growth inhibition after 72 hrs by MTT assay; assay type: functional, cell-based; settings: HT-29, 72 h
[27] = Selectivity ratio of IC50 for human resting PBMC to IC50 for human Jurkat cells; assay type: ADME, cell-based; settings: resting PBMC versus Jurkat cells, read-out: Ratio IC50
HeLa [28] = test: Induction of apoptosis in human HeLa cells assessed as PARP cleavage after 24 to 48 hrs by Western blotting analysis; assay type: functional, cell-based; summary of the method: as §2
Jurkat = test: Cytotoxicity against human Jurkat cells assessed as growth inhibition after 72 hrs by MTT assay; assay type: functional, cell-based
LoVo [29] = test: Resistance ratio of IC50 for human LoVo/DX cells to IC50 for human LoVo cells; assay type: functional; summary of the method: as §1
HeLa [30] = test: Induction of apoptosis in human HeLa cells assessed as reduction in Mcl-1 protein expression at 2.5 uM after 48 hrs by Western blotting analysis; assay type: functional, cell-based; summary of the method: as §2
HeLa [31] = test: Induction of apoptosis in human HeLa cells assessed as GSH depletion at 1 to 2.5 uM after 24 hrs by CMFDA staining-based flow cytometry in presence of N-acetylcysteine; assay type: functional, cell-based; summary of the method: as §4

SMILES: C=C(Br)C(=O)O
IC50 (L1210): > 120000 nM

inhibition (Tubulin (Bos taurus)): inactive
inhibition (Tubulin (Homo sapiens)): inactive
SMILES: C=C(Br)C(=O)Nc1cccc(/C=C/C(=O)Nc2ccc(N3CCOCC3)cc2)c1
IC50 [1]: 410 nM
selectivity ratio [2]: 10
Activity (HeLa [3]): inactive
IC50 (PBMC [4]): 500 nM
Ratio IC50 (CCRF-CEM [5]): 0.7
IC50 (HeLa [6]): 430 nM
Activity (HeLa [7]): Active
Activity (HeLa [8]): Active
Activity (HeLa [9]): Active
Activity (HeLa [10]): tde
IC50 (MCF7): 2600 nM
Activity (HeLa [11]): inactive
IC50 [12]: 1050 nM
Activity (HeLa [13]): inactive
Activity (HeLa [14]): inactive
Activity (HeLa [15]): Dose-dependent effect
Activity (HeLa [16]): Active
Activity (HeLa [17]): tde
IC50 (LoVo [18]): 510 nM
IC50 [19]: 57 nM
Activity (HeLa [20]): inactive
Activity (HeLa [21]): Dose-dependent effect
Activity (HeLa [22]): Dose-dependent effect
Activity (HeLa [23]): Active
Activity (HeLa [24]): tde
IC50 (PBMC [25]): 4000 nM
IC50 (CCRF-CEM [26]): 610 nM
IC50 (HT-29): 1600 nM
selectivity ratio [27]: 10
Activity (HeLa [28]): Dose-dependent effect
IC50 (Jurkat): 40 nM
Ratio IC50 (LoVo [29]): 2
Activity (HeLa [30]): Active
Activity (HeLa [31]): inactive
